Published values collected from several papers.
Each line is one published result; the experiments were not run side by side. pIC50: −log10 of the molar value.
Effect on: cell growth or viability

With `COc1ccc(-c2cc(-c3ccc(OC)cc3)c3c(=O)n(C)c(=O)n(C)c3n2)cc1` the pIC50 was 4.58 (PC-3; MTT; 48 h).
For `CCc1c(C)c2ccc(OCc3nnc(S)n3N)c(C)c2oc1=O`, the viability was 11.3% (PC-3; MTT; 125 µg/mL).
The pIC50 of `C=CC(=O)NC1CCN(c2ncc3ncnc(Nc4ccc(Oc5ccc6c(c5)ncn6C)c(C)c4)c3n2)CC1` is reported as 7.24 (NCI-H2170).
With `O=C(/C=C/c1cccc(F)c1)Nc1cc(-c2ccnc(N3CCC(O)CC3)c2)ccn1` the inhibition was 62.4% (A549; MTT; 5 µM).
`CC(=NNC(=O)COc1ccc2c(C)c(Cc3ccccc3)c(=O)oc2c1C)c1ccc(Br)cc1` has a viability of 14% (PC-3; MTT; 31.25 µg/mL).
With `COc1cccc2c1C(=O)c1c(O)c3c(c(O)c1C2=O)C[C@@](O)(C(=O)CO)C[C@@H]3O[C@H]1C[C@H](N)[C@H](O)[C@H](C)O1` the viability was 12.4% (A549; MTT; 100 µg/mL; 48 h; serum-free).
For `Cc1cccc(/C=C/C(=O)Nc2cc(-c3ccnc(N4CCOCC4)c3)ccn2)c1`, the inhibition was 74.9% (A549; MTT; 5 µM).
`Cc1c(Cc2ccccc2)c(=O)oc2c(C)c(OCC(=O)NN=Cc3ccco3)ccc12` gave a viability of 8.21% (PC-3; MTT; 500 µg/mL).
With `COc1ccc(-c2cc(-c3ccc(C)cc3)nc3[nH]c(=O)[nH]c(=O)c23)cc1OC` the pIC50 was 4.41 (PC-3; MTT; 48 h).
With `CC(C)C[C@@H]1NC(=O)[C@@H](N(C)C(=O)[C@H](CC2CCC2)NC(=O)[C@@H]2C[C@@H](F)CN2C(=O)C2(C(F)(F)F)CC(F)(F)C2)CCCCNC(=O)C2(CC2)NC(=O)[C@H](Cc2cc(Cl)ccc2Cl)N(C)C1=O` the GI50 was 0.032 µM (NCI-H1048; MTT; 5 days).
The pIC50 of `Cc1nc(Nc2ccc3c(c2)/C(=C/c2ccccc2C)C(=O)N3C)c2ccccc2n1` is reported as 4.67 (A549; MTT).
For `Cc1cccc(/C=C/C(=O)Nc2cccc(-c3ccnc(N4CCC(O)CC4)c3)c2)c1`, the inhibition was 54.8% (A549; MTT; 5 µM).
`Cc1nc(Nc2ccc3c(c2)/C(=C/c2ccccc2)C(=O)N3C)c2ccccc2n1` has a pIC50 of 4.56 (A549; MTT).
For `O=C(C=Cc1ccccc1)Nc1cc(-c2ccnc(N3CCC(O)CC3)c2)ccn1`, the inhibition was 73.1% (A549; MTT; 5 µM).
`Cc1nc(Nc2ccc3c(c2)C(C)(C)C(=O)N3C)c2ccccc2n1` gave a pIC50 of 5.68 (A549; MTT).
`Cc1c(Cc2ccccc2)c(=O)oc2c(C)c(OCC(=O)NN=Cc3ccccc3)ccc12` gave a viability of 42.1% (PC-3; MTT; 31.25 µg/mL).
With `O=C(/C=C/c1ccc(F)cc1)Nc1cc(-c2ccnc(N3CCC(O)CC3)c2)ccn1` the inhibition was 62.2% (A549; MTT; 5 µM).
`C=CCOc1ccc2c(C)c(CC)c(=O)oc2c1C` has a viability of 99.7% (PC-3; MTT; 31.25 µg/mL).
The inhibition of `O=C(C=Cc1ccccc1)Nc1cccc(-c2ccnc(N3CCC(CO)CC3)c2)c1` is reported as 59.1% (A549; MTT; 5 µM).
With `Cc1c(Cc2ccccc2)c(=O)oc2c(C)c(OCC(=O)NN=Cc3ccc(Cl)cc3)ccc12` the viability was 61.2% (PC-3; MTT; 31.25 µg/mL).
`Cc1nc(Nc2ccc3c(c2)CC(=O)N3)c2ccccc2n1` gave a pIC50 of 4.54 (A549; MTT).
`O=C(C=Cc1ccccc1)Nc1cc(-c2ccnc(N3CCOCC3)c2)ccn1` gave an inhibition of 76.7% (A549; MTT; 5 µM).
With `CCc1c(C)c2ccc(OCC(=O)NN=Cc3ccc([N+](=O)[O-])cc3)cc2oc1=O` the viability was 5.32% (PC-3; MTT; 500 µg/mL).
`Cc1ccc(-c2cc(-c3ccc(Cl)cc3)c3c(=O)n(C)c(=O)n(C)c3n2)cc1` gave a pIC50 of 4.93 (PC-3; MTT; 48 h).
With `COc1cccc2c1C(=O)c1c(O)c3c(c(O)c1C2=O)C[C@@](O)(C(=O)CO)C[C@@H]3O[C@H]1C[C@H](N)[C@H](O)[C@H](C)O1` the pIC50 was 5.19 (HUVEC; MTT; 24 h).
The pIC50 of `O=C(O)c1ccc2c(c1)nc(Nc1cccc(Cl)c1)c1ccncc12` is reported as 5.51 (NCI-H522; crystal violet; 48 h).
`CCc1c(C)c2ccc(OCC(=O)NNC(=S)Nc3ccccc3)c(C)c2oc1=O` has a viability of 4.76% (PC-3; MTT; 125 µg/mL).
The inhibition of `Cc1cc(NC(=O)C=Cc2ccccc2)cc(-c2ccnc(N3CCC(CO)CC3)c2)c1` is reported as 54.3% (A549; MTT; 5 µM).
